According to ChEMBL document CHEMBL1795258, “A diazen-1-ium-1,2-diolated nitric oxide donor ester prodrug of 3-(4-hydroxymethylphenyl)-4-(4-methanesulfonylphenyl)-5H-furan-2-one: synthesis, biological evaluation and nitric oxide release studies” (Bioorg Med Chem Lett, 2011):

Columns and labels:
[1] = test system: Mesenteric artery; assay: Inhibition of phenylephrine-induced vasoconstriction in Long Evans rat mesenteric arteries treated 45 mins before phenylephrine challenge; assay type: functional
Outline: (§1)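 Second-order mesenteric arteries (<250 in diameter, ~2 mm long) dissected in cold (0–4 °C) HEPES-buffered phosphate saline, pH 7.4. Mounted on isometric wire myograph and pretreated 45 min with test compound (1 μM) or DMSO. Constriction to phenylephrine 10^-7–5 × 10^-5 M then recorded.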

[2] = test system: Mesenteric artery; assay: Inhibition of phenylephrine-induced vasoconstriction in Long Evans rat mesenteric arteries assessed as maximum response treated 45 mins before phenylephrine challenge (reference value: 2.13 +/- 0.23 g/mm); assay type: functional; outline: as §1
[3] = Prodrug activation in 1.0 x 10^-2 mM of phosphate buffered saline at pH 7.4 assessed as nitric oxide release after 1.5 hrs by Griess reaction in presence of rat serum; conditions: pH 7.4, 1.5 h
Outline: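 Compound at 1.0 × 10^-2 mM in pH 7.4 phosphate buffer with a little DMSO plus 90 μL rat serum in 2.4 mL, 37 °C for 1.5 h. Nitrite quantified by Griess reaction as % of theoretical 2 mol NO per mol. Mean of n = 3, variation ≤0.5%.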

[4] = test system: Rattus norvegicus; assay: Antiinflammatory activity in po dosed rat assessed as inhibition of carrageenan-induced foot paw edema after 3 hrs; assay type: functional
Outline: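 Carrageenan-induced rat paw edema; test compound given orally, edema inhibition read at 3 h; potency reported as ED50 in μmol/kg.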

[5] = Prodrug activation in 1.0 x 10^-2 mM of phosphate buffered saline at pH 7.4 assessed as nitric oxide release after 1.5 hrs by Griess reaction; assay type: physicochemical; conditions: buffer, pH 7.4, 1.5 h
Outline: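 Compound at 1.0 × 10^-2 mM in pH 7.4 phosphate buffer with a little DMSO, 37 °C for 1.5 h. NO measured as nitrite by Griess reaction, expressed as % of theoretical 2 mol NO per mol. Mean of n = 3, variation ≤0.5%.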

[6] = target: T1, Prostaglandin G/H synthase 1 (Ovis aries, UniProt P05979); assay: Inhibition of ovine COX1 by enzyme immuno assay
T1 sequence (P05979 whole entry): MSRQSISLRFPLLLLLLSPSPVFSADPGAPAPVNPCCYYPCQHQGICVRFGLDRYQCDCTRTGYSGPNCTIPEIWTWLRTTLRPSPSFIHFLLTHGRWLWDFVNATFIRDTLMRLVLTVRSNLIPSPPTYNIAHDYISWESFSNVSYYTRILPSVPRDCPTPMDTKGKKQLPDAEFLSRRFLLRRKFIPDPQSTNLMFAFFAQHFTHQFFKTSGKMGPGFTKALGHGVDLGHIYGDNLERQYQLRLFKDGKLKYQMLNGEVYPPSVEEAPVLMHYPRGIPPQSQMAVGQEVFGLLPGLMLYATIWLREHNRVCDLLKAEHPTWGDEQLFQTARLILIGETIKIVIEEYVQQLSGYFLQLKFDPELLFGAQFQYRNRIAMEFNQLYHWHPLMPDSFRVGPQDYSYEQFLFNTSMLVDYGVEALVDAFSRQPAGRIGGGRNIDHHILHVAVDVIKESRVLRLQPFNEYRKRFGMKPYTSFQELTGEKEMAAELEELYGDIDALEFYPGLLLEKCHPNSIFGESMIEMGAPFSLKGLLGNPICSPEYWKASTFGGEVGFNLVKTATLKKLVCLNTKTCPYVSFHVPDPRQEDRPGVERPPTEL

[7] = test system: Mesenteric artery; assay: Inhibition of acetylcholine-induced relaxation in Long Evans rat phenylephrine pre-constricted mesenteric arteries assessed as maximum response (reference value: 0.38 +/- 0.01 g/mm); assay type: functional
[8] = test system: Mesenteric artery; assay: tissue or blood; conditions: Rattus norvegicus, Long Evans

IC50 [1]	Activity [3]	Activity [5]	IC50 [6]	IC50 [8]	SMILES	IC20 [1]	Activity [2]	ED50 [4]	Activity [7]
1750 nM	38.4%	4.2%	> 100000 nM		CC(=O)OCO/N=[N+](/[O-])N1CCC[C@@H]1C(=O)OCc1ccc(C2=C(c3ccc(S(C)(=O)=O)cc3)COC2=O)cc1	1370 nM	1.17 g/mm	72.2 µmol/kg	
	85%	84.5%			[Na+].[O-]/N=[N+](/[O-])N1CCC[C@@H]1CO				
1680 nM			33100 nM	95 nM	CS(=O)(=O)c1ccc(C2=C(c3ccc(CO)cc3)C(=O)OC2)cc1	1010 nM	1.51 g/mm	113 µmol/kg	0.3 g/mm
1660 nM				88 nM	CS(=O)(=O)c1ccc(C2=C(c3ccccc3)C(=O)OC2)cc1 [ROFECOXIB]	950 nM	1.32 g/mm	4.8 µmol/kg	0.23 g/mm
